# CSN inh – inhibitors of human CSN-mediated cullin deneddylation. inhibition, % at 12.5 µM. hit rate 0.38% among 360,000. Purified CSN, SCF-Nedd8-OG deneddylation, fluorescence polarization;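 active = pattern-corrected inhibition above about 35%, with an unprinted fluorescence ratio check between 0.5 and 1.5, limit read from the data, passing the limit was not always enough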;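 also: 0% = enzyme with substrate and 100% = substrate without enzyme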
#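 Assay system: Purified human Csn5 enzyme expressed in HEK293T cells | Amount: Enzyme 0.24 nM | Measured by: Fluorescence polarization readout | Medium: Tris/NaCl/DTT buffer, pH 7.5 | Compound dosing: One concentration, 12.5 µM, 0.25% DMSO | Times: 90 min incubation of compound, enzyme and substrate at room temperature | Control set: no-enzyme wells high, enzyme-with-substrate wells low | Read-out: % inhibition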
# TPT1 inh – inhibitors of Candida albicans tRNA 2'-phosphotransferase TPT1 | recombinant caTPT1, FP RNA substrate dephosphorylation | inhibition, % at 5 µM | hit rate 0.81% among 300,000 | AID 1962;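 active = inhibition above the mean of all tested compounds plus 3 SD, set per screening campaign, cut at about 24% in these data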;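 also: plate controls were DMSO alone for no effect and ferristatin control at 100 nM for full effect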
# HNF4A DNA FP – change in binding of human HNF4 alpha to DNA. P41235. HNF4a-FITC DNA binding, fluorescence polarization, 1 h. hit rate 0.3% among 360,000. activity change, % at 10 µM; in the data active = activity change above about 30%, passing the limit was not always enough
# Rpn11 block – inhibitors of human proteasome Rpn11; inhibition, % at 20 µM; human 26S proteasome, Ub4-pepOG fluorescence polarization; 20S core pre-blocked with epoxomicin; hit rate 0.59% among 360,000;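 active = inhibition at 20 µM, scaled to each plate's controls, above about 33%, limit read from the data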
# Rpn11 confirm – Rpn11 inhibition confirmation, single concentration; hit rate 29% among 1,900; AID 602318; inhibition, % at 20 µM; purified human 26S proteasome, Ub4-pepOG fluorescence polarization; proteasome pretreated with epoxomicin; shares compounds with Rpn11 block
# MMP-2 counter-1 – blocks human MMP-2, flagging nonselective RPN11 hits; hit rate 4% among 1,900; AID 602330; shares compounds with Rpn11 block; inhibition, % at 20 µM; recombinant MMP-2, FRET peptide cleavage fluorescence;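 also: human MMP-2 activated beforehand with APMA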
# Thrombin inh – thrombin (bovine) inhibition counter-screen. shares compounds with Rpn11 block. bovine thrombin cleavage of Ub4-pepOG, fluorescence polarization. inhibition, % at 20 µM. hit rate 13% among 1,900. AID 602333;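 active = mean inhibition at least 40% at 20 µM, or signal 3 deviations below plate average, so some actives read negative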;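 also: plate controls were thrombin with DMSO for no effect and buffer wells lacking thrombin for full effect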
# Target sequence (P00735 whole entry, looked up): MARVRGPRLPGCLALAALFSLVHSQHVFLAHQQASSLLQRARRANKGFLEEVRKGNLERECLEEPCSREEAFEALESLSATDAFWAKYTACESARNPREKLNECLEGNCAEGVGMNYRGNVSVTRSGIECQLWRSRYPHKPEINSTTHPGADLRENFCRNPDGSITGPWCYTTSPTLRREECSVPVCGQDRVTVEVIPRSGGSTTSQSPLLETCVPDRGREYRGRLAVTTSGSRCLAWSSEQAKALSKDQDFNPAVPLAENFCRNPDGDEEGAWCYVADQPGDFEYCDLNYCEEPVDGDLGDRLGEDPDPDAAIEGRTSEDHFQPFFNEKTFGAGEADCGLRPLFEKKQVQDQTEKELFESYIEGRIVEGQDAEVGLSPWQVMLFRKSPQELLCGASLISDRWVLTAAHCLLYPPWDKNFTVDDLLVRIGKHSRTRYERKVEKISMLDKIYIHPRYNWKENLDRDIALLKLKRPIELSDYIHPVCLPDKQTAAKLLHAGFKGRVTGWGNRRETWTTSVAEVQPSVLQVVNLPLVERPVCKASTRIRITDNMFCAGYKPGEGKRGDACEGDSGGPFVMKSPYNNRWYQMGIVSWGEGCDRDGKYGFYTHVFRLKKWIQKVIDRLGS
# CSN deneddyl val – validation of inhibitors of human CSN-mediated cullin deneddylation | shares compounds with CSN inh | Csn5 deneddylation of SCF-Nedd8OG, fluorescence polarization, 90 min | inhibition, % at 16.6 µM | hit rate 62% among 540 | AID 720654; in the data active = inhibition above about 50%;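 also: 0% = DMSO with enzyme and 100% = no enzyme wells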
# MMP-2 counter-2 – MMP-2 (human) inhibition, counter-screen for CSN hits. hit rate 33% among 540. inhibition, % at 16.6 µM. recombinant MMP-2, FRET substrate fluorescence, 60 min. shares compounds with CSN inh. AID 720655;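 active = corrected plate-normalized z-score of 5 or more, or -5 or less, or inhibition of 15% or more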;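 also: plate controls were DMSO wells with enzyme for no effect and buffer wells lacking MMP-2 for full effect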
# Thrombin cntr – blocks bovine thrombin in a CSN deneddylation counter-screen | shares compounds with CSN inh | bovine thrombin cleavage of Ub4-pepOG, fluorescence polarization | inhibition, % at 16.6 µM | hit rate 49% among 540 | AID 720656;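 active = inhibition at or above a set limit, with a fluorescence interference ratio between 0.5 and a set maximum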
# HNF4A confirm – change in binding of human HNF4 alpha to DNA, retest; HNF4A-FITC DNA binding, fluorescence polarization, 1 h; hit rate 99% among 210; activity change, % at 12.5 µM; shares compounds with HNF4A DNA FP; AID 1224897; call rule not given here
# Starred values were filed as active, the others as inactive; . = no result shown. A selection: hits, their analogues and other compounds. The true share with any hit is near 1.5%. Rule as the data show it, unless noted: active = inhibition above about 40%; inactive = the rest.
SMILES,CSN inh,TPT1 inh,HNF4A DNA FP,Rpn11 block,CSN deneddyl val,MMP-2 counter-2,Thrombin cntr,others
CC(C)Cn1c(N)c(C(=O)NCC2CCCO2)c2nc3ccccc3nc21 (centres undefined),43*,2,4,24,103*,-5,-5,
O=C(/C=C/c1ccccc1)Nc1scc(-c2ccccc2)c1C(=O)O,-7,.,3,0,.,.,.,
O=[N+]([O-])c1ccc(C=NNc2ccccc2)cc1,21,.,47*,55*,.,.,.,Rpn11 confirm=36;MMP-2 counter-1=-21;Thrombin inh=25;HNF4A confirm=47*
CN(/N=C/c1cccnc1)c1cnn(-c2ccc(F)c(Cl)c2)c(=O)c1Cl,7,0,2,4,.,.,.,
CCc1cc(=O)oc2cc3occ(C)c3cc12,-9,-1,-2,-4,.,.,.,
Cc1c(C(=O)OCC(=O)NCc2ccco2)cccc1[N+](=O)[O-],-4,.,-8,2,.,.,.,
CCOc1cc(/C=N/NC(=O)c2ccc(-c3csc(Nc4ccc(C)cc4)n3)cc2)ccc1OCC(=O)O,49*,.,-15,-8,45,30*,-5,
O=C(CSc1nnc(-c2ccco2)c(-c2ccco2)n1)c1ccccc1,37*,-1,-19,0,98*,10,-13,
Nc1cc2c3ccccc3ccc2c2ccccc12,46*,.,14,15,82*,9,-15,
CCOC(=O)c1c(/N=C/C2=C(O)CCCC2=O)sc(C)c1C,-3,-1,1,4,.,.,.,
O=C(O)COc1ccc(/C=N/NC(=O)c2ccc(-c3csc(Nc4ccc(Cl)cc4)n3)cc2)cc1,93*,.,-91,70*,98*,16*,-7,
O=C1NC[C@@H](CCCCN2C[C@H](Cc3ccc(O)cc3)N(CCc3ccc(O)cc3)C(=O)C2=O)N(CC2CCCCC2)C1=O,-4,.,-1,.,.,.,.,
CC[n+]1c(/C=C2\Sc3ccccc3N2C)ccc2cccc(C)c21,70*,.,156*,102*,12,-11,33,Rpn11 confirm=96*;MMP-2 counter-1=-51;Thrombin inh=157*
NCc1cc2c3c(c1)CCCN3CCC2,63*,-3,11,-19,88*,-10,-8,
COc1ccc(O)c(/C=N/NC(=O)c2c(C)nnn2-c2nonc2N)c1,88*,-5,41*,171*,-8,33*,8,Rpn11 confirm=184*;MMP-2 counter-1=21;Thrombin inh=26
COc1ccc(-c2nn(-c3ccccc3)cc2/C=C2/SC(=S)N(Cc3ccco3)C2=O)c(C)c1,4,-2,5,8,.,.,.,
COCCNCc1ccccc1[N+](=O)[O-],-2,-2,2,1,.,.,.,
COc1ccccc1/C=C/C(=O)N1CCN(S(=O)(=O)c2cc(C)ccc2C)CC1,-2,.,-4,4,.,.,.,
C/C(CC(=O)Nc1cc(C)ccn1)=N\NC(=O)c1cccc(C)c1O,1,-1,0,-7,.,.,.,
O=C1C(=C(I)I)c2ccccc2-c2ccccc21,52*,.,0,31,63*,10,-36,
CCN(CC)c1c(C)nc2ccc(C(=O)N3CCN(C(=O)c4ccco4)CC3)cn12,2,.,1,0,.,.,.,
Cc1noc(C)c1C(=O)Nc1cccc(S(=O)(=O)N2CCOCC2)c1,-5,.,1,-5,.,.,.,
COc1ccc(S(=O)(=O)N2CCN(C(=O)C3COc4ccccc4O3)CC2)cc1 (centres undefined),45*,.,-48,86*,.,8,16*,Rpn11 confirm=65*;MMP-2 counter-1=15;Thrombin inh=58*
O=[N+]([O-])c1ccc(N/N=C/c2sc(N3CCOCC3)nc2-c2ccccc2)c(S(=O)(=O)Nc2ccccc2Cl)c1,51*,.,60*,69*,83*,-4,36*,Rpn11 confirm=55*;MMP-2 counter-1=-2;Thrombin inh=46*
O=C(Nc1nc(-c2ccc(Cl)s2)cs1)c1ccco1,-4,4,-3,8,.,.,.,
SMILES,CSN inh,TPT1 inh,HNF4A DNA FP,Rpn11 block,CSN deneddyl val,MMP-2 counter-2,Thrombin cntr,others
CN(C)c1ccc(/C=N/NC(=O)c2ccc(NC(=O)c3ccccc3)cc2)cc1,5,-16,3,1,.,.,.,
CC1C(=O)N2CCCc3cc(NC(=O)C(=O)NCCCc4ccccc4)cc1c32 (centres undefined),-8,-2,2,-1,.,.,.,
CCN(CC)CCOC(=O)c1ccc(N/C=C(/C#N)c2nc(-c3ccc4c(c3)OCO4)cs2)cc1,137*,6,292*,86*,-48,-5,11,Rpn11 confirm=153*;MMP-2 counter-1=-152;Thrombin inh=71*
Cc1ccc(C(=O)O)cc1-c1ccc(/C=C2/NC(=O)N(c3ccccc3)C2=O)o1,41*,3,-24,42*,.,9,21*,Rpn11 confirm=75*;MMP-2 counter-1=18;Thrombin inh=31
CC(=O)Nc1cccc(-c2csc(C(O)c3ccccc3)n2)c1 (centres undefined),10,.,4,0,.,.,.,
CCC(/C=C1\Sc2ccc(OC)cc2N1CC)=C\c1sc2ccc(OC)cc2[n+]1CCCS(=O)(=O)[O-],0,3,6,0,.,.,.,
O=C(N/N=C/c1cccnc1)c1ccc(NC(=O)c2cccc(Cl)c2)cc1,108*,-1,108*,64*,.,.,.,Rpn11 confirm=44*;MMP-2 counter-1=-8;Thrombin inh=-15;HNF4A confirm=152*
CN1CCc2c(sc3c2C(=O)NC(c2ccco2)N3)C1 (centres undefined),10,-3,-13,11,.,.,.,
Cc1cc2c(=Cc3ccc(N(C)C)cc3)c3ccccc3n2[n+]1C,86*,.,195,177*,44,-22,60*,Rpn11 confirm=135*;MMP-2 counter-1=-11;Thrombin inh=145*
CCCCn1c(NC(=O)c2ccccc2)c(C#N)c2nc3ccccc3nc21,69*,.,85*,.,49,4,-11,
COc1cc(/C=C/C=C2/CC/C(=C/C=C/c3ccc(O)c(OC)c3)C2=O)ccc1O,115*,.,108,.,-53,-41*,52*,
COc1ccc([C@H]2CC(=O)C[C@@H](CCn3cc(-c4ccccn4)nn3)O2)cc1,2,.,-2,.,.,.,.,
Cc1csc(NC(=O)CSc2sc3c(O)cc(=O)[nH]c3c2C#N)n1,15,4,-13,40,.,.,.,
O=C1NC(=Nc2cccc(O)c2)S/C1=C\c1cccc([N+](=O)[O-])c1,1,-1,-1,1,.,.,.,
O=C(O)c1ccc(NC(=S)NC(=O)c2ccc(-c3ccc(Br)cc3)o2)cc1,53*,0,-64,145*,67*,16*,16*,Rpn11 confirm=74*;MMP-2 counter-1=23;Thrombin inh=26
O=Cc1ccc(-c2nc3ccccc3s2)o1,7,6,2,1,.,.,.,

# From PubChem
